The source of these data is ChEMBL document CHEMBL4350954, “Identification of Thienopyrimidine Scaffold as an Inhibitor of the ABC Transport Protein ABCC1 (MRP1) and Related Transporters Using a Combined Virtual Screening Approach” (J Med Chem, 2019).

A value given as a limit tells only on which side of the number the result lay.

The target of one data set is T1, ABCG2 (BCRP) (Homo sapiens, UniProt Q9UNQ0).
T1 sequence (Q9UNQ0 whole entry): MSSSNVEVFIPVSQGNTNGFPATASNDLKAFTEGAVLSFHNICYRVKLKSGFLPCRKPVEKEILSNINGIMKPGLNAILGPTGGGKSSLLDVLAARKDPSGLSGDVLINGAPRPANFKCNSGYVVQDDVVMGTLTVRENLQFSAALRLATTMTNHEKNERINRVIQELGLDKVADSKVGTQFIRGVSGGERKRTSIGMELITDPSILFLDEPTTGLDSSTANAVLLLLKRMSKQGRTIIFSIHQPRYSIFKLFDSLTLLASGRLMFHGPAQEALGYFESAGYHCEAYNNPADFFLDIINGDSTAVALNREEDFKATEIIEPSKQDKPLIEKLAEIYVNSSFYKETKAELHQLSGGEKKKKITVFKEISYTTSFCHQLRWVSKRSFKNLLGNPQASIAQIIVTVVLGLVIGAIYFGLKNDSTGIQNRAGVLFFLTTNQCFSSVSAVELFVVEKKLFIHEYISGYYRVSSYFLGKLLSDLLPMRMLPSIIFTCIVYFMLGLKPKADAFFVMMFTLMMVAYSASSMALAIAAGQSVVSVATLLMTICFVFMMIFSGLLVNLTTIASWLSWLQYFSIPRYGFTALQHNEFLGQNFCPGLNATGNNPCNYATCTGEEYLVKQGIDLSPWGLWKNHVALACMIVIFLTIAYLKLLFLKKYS
The data set is described as follows: Inhibition of ABCG2 (unknown origin) expressed in MDCK2 cells co-expressing BCRP (unknown origin) assessed as effect on pheophorbide A accumulation at 10 uM pre-incubated for 20 mins followed by pheophorbide A addition and measured after 120 mins by flow cytometric analysis relative to Ko143. The note with it: probe pheophorbide A. It is filed as cell-based. In a few lines: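 Pheophorbide A accumulation assay in ABCG2-transfected MDCK II BCRP cells. Ko143 at 10 µM set 100% and no compound set 0%. Screening was at 10 µM; compounds reaching >20% (+SEM) got IC50 curves constrained to the Ko143 maximum at 10 µM. Values are reported as mean ± SEM.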
In general terms: In flow cytometry, cells or beads pass a laser one at a time.

The next data set addresses ABCC1 (MRP1) (Homo sapiens, UniProt P33527). The data set is described as follows: Inhibition of ABCC1 in human H69AR cells at 10 uM preincubated for 30 mins followed by calcein-AM addition measured at 60 secs time interval by fluorescence assay relative to control. The data set is classed as cell-based. The conditions noted are these: probe calcein-AM. In a few lines:
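Calcein AM accumulation assay in H69AR small-cell lung cancer cells, which express only ABCC1. Inhibited efflux lets calcein AM build up intracellularly, where esterases cleave it to fluorescent calcein. The screen used 10 µM, scaled to a standard ABCC1 inhibitor at 10 µM as 100%. Hits reaching ≥20% inhibition (+SEM) went on to IC50 curves, constrained to that 100% maximum. Values are means of ≥3 independent experiments in duplicate ± SEM.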

Data set [1] concerns the target T2, Multidrug resistance-associated protein 1 (Homo sapiens, UniProt P33527). The data set is described as follows: Reversal of ABCC1 (unknown origin)-mediated multidrug resistance in MDCK2 cells co-expressing MRP1 (unknown origin) assessed as resistance factor by measuring [GI50(resistant cell line without or with compound)/ GI50(sensitive cell line)] at 10 uM incubated for 72 hrs by MTT assay (reference value: 7). It is filed as cell-based.

Data set [2] is described as follows: Growth inhibition of human MCF7/MX cells incubated for 72 hrs by MTT assay. A digest of the protocol:
(§1)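 MTT-based cytotoxicity assay giving GI50 of the compound alone in each listed parental, selected or transfected cell line.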

Data set [3] in a line: Growth inhibition of MDCK2 cells incubated for 72 hrs by MTT assay. It is filed as cell-based, Canis lupus familiaris, MDCK-II. The conditions noted are these: dog. In a few lines:
as §1
(In general: Tetrazolium dyes change colour on reduction, which living cells bring about.)

Data set [4] has as its system ABCB1 (P-gp). The data set is described as follows: Therapeutic index, ratio of GI50 for human A2780/ADR cells to IC50 for ABCB1 in human A2780/ADR cells. The data set is classed as toxicity, cell-based. The note with it: read-out: TI. In a few lines:
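Therapeutic ratio = GI50 from the MTT cytotoxicity assay / IC50 from the inhibition assay in the same cell line. The cell lines were H69AR (calcein AM, ABCC1), A2780/ADR (calcein AM, ABCB1) and MDCK II BCRP (pheophorbide A, ABCG2).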

A short description of data set [5]: Growth inhibition of human H69AR cells incubated for 72 hrs by MTT assay. In a few lines:
as §1

Data set [6] addresses T2, Multidrug resistance-associated protein 1. The data set is described as follows: Reversal of ABCC1-mediated multidrug resistance in human H69AR cells assessed as resistance factor by measuring [GI50(resistant cell line without or with compound)/ GI50(sensitive cell line)] at 10 uM incubated for 72 hrs by MTT assay (reference value: 8.2). The data set is classed as cell-based.

Data set [7] concerns the target ABCB1 (P-gp) (Homo sapiens, UniProt P08183). The data set is described as follows: Inhibition of ABCB1 in human A2780/ADR cells at 10 uM preincubated for 30 mins followed by calcein AM addition and measured at 60 secs time interval by fluorescence assay relative to cyclosporine A. It is filed as cell-based. The note with it: probe calcein AM.
Data set [8] deals with T2, Multidrug resistance-associated protein 1. The data set is described as follows: Reversal of ABCC1-mediated multidrug resistance in human H69AR cells assessed as resistance factor by measuring [GI50(resistant cell line without or with compound)/ GI50(sensitive cell line)] at 5 uM incubated for 72 hrs by MTT assay (reference value: 8.2). It is filed as cell-based.

T2 sequence (P33527 whole entry): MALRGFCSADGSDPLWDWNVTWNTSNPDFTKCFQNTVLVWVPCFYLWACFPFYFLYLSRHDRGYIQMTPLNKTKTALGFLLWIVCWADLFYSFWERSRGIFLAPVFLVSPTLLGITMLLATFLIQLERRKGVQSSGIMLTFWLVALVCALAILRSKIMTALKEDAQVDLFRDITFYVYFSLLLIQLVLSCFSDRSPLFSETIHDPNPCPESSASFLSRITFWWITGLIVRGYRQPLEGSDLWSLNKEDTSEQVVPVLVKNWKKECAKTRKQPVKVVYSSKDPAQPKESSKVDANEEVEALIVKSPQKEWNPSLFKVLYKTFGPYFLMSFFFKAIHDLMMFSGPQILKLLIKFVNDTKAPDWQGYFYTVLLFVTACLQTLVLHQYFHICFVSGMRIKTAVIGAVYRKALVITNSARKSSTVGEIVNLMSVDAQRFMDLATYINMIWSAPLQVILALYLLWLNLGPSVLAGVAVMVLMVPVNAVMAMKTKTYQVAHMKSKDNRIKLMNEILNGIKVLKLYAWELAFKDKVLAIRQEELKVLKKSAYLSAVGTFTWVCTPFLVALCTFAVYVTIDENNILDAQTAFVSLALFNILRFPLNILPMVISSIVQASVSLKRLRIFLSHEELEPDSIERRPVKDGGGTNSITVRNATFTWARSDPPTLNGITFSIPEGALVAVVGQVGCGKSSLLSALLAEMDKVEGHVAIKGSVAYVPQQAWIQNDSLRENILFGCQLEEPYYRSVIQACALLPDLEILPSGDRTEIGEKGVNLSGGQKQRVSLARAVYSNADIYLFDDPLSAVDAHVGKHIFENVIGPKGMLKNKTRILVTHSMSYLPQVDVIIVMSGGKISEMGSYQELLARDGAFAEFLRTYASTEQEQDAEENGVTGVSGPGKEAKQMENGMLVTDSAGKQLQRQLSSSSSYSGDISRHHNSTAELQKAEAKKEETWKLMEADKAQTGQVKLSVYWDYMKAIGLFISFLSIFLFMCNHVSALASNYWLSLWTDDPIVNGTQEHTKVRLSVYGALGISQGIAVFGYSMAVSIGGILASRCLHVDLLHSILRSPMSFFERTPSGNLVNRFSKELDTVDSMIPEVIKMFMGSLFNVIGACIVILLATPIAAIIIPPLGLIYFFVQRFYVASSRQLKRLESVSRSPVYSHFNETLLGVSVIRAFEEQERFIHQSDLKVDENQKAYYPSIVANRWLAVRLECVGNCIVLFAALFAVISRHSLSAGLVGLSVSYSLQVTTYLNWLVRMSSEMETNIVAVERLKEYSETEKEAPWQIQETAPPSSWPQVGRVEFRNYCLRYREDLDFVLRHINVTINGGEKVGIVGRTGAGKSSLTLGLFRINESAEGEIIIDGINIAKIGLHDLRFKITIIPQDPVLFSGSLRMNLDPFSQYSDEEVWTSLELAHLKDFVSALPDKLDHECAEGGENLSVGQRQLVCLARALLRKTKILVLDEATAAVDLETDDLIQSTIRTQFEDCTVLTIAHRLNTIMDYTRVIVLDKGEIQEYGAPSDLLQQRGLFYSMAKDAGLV
Chain of ABCC1 (MRP1) (P33527 whole entry): as above
Chain of ABCB1 (P-gp) (Homo sapiens, UniProt P08183) (P08183 whole entry): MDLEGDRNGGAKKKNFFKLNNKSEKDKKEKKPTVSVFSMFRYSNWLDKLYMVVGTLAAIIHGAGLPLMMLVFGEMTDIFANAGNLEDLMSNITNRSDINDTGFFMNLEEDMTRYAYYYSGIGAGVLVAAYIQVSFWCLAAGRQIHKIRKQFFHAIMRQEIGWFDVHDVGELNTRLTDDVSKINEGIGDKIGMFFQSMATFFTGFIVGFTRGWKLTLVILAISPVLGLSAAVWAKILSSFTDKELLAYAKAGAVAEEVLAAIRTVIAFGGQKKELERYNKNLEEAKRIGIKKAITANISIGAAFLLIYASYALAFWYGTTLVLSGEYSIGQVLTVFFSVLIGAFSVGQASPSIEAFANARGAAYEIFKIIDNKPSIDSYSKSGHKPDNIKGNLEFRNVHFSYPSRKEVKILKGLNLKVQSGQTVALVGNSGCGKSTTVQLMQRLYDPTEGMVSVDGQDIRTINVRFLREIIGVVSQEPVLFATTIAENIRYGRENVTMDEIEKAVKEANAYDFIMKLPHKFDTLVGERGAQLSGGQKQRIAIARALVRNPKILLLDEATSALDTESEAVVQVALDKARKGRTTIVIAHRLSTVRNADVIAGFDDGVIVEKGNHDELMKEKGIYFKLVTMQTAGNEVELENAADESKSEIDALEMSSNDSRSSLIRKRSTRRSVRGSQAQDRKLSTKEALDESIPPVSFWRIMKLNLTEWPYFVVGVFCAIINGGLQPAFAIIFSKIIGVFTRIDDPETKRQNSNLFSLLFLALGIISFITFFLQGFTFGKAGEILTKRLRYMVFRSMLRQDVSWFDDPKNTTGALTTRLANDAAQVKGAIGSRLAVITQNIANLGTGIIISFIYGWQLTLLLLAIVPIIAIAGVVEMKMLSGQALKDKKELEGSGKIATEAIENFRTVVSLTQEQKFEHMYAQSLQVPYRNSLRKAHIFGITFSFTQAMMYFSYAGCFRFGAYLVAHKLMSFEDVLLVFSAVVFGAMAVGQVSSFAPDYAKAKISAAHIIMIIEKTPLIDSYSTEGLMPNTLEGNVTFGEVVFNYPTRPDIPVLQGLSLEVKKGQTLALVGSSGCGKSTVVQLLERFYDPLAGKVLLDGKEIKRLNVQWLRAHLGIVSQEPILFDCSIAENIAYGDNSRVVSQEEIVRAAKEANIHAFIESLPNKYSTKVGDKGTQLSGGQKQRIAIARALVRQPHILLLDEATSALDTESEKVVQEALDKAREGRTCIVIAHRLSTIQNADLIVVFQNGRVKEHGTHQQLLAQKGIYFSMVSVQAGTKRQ

For `CC1CCc2c(sc3nc(-c4cccnc4)nc(N4CCN(C(C(N)=O)c5ccccc5)CC4)c23)C1` (stereo not given), the inhibition at 2 h, 10 µM on ABCG2 (BCRP) is at least 20%. Moreover, the inhibition at 1 min, 10 µM on ABCC1 (MRP1) and at ABCB1 (P-gp) [7] was at least 20% each time. Moreover, the figures for the RatioGI50 in [1], in data set [6] and in [8] were 1.4, 3 and 3.8, respectively. Moreover, the GI50 at 72 h in data set [2] was found to be 47 µM; in [3] it was 27 µM; in data set [5] it was 56.9 µM. For the same molecule, the selectivity ratio with ABCB1 (P-gp) [4] is 14.9.

By inhibition is commonly meant the percentage by which the read-out fell short of the control. One may read the GI50 as the concentration that inhibits growth by half.
